Data set [1] has as its system NUGC-3. Nature of the data set: Anticancer activity against human NUGC3 cells after 72 hrs by MTS/PMS assay. The note with it: NUGC-3, 72 h. It counts as functional, cell-based. The method, boiled down:
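NUGC-3 gastric cancer cells seeded 4500/well, grown 24 h at 37 °C, 5% CO2, then exposed 72 h to a concentration series, duplicate wells per concentration, final DMSO ≤0.3%. Controls were actinomycin D 10 nM and 0.3% DMSO vehicle. Viability read colorimetrically by MTS/PMS. IC50 is the concentration giving 50% growth inhibition, reported as mean of triplicate wells from at least three experiments.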

For data set [2], the system named is MKN-45. Nature of the data set: Ex vivo apoptotic activity in human MKN45 cells xenografted in nude mouse assessed as DNA fragmentation at 10 ug/mL after 96 hrs by immunostaining. The data set is classed as functional, cell-based. (In xenograft studies the graft and the host belong to different species.)
The subject of data set [3] is SW480. Nature of the data set: Ex vivo antiproliferative activity against human SW480 cells xenografted in nude mouse assessed as BrdU incorporation into DNA at 10 ug/mL after 96 hrs by immunostaining. It counts as functional, cell-based. An outline of the steps:
(§1)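 MKN-45 or SW-480 cells (1 × 10^6) grown subcutaneously in nude mice to ~1 cm3; tumors cut into 1–2 mm pieces and histocultured on gelatin gels in MEM/DMEM with 10% FBS at 37 °C. After 3 days, exposed 96 h to 0.0001–10 μg/mL, then 40 μM BrdU for 48 h. Fixed, paraffin-sectioned, BrdU-immunostained with hematoxylin counterstain. Labeling index = BrdU-positive/total tumor cells; IC50 taken as concentration halving LI.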

In data set [4] the test system is MKN-45. Description: Ex vivo antiproliferative activity against human MKN45 cells xenografted in nude mouse assessed as drug concentration reducing 50% of BrdU labeling index after 96 hrs by immunostaining. The settings on record: MKN-45, 96 h. It counts as functional, cell-based. An outline of the steps: as §1
Data set [5] relates to P388. Nature of the data set: Anticancer activity against mouse P388 cells xenografted in DBA/2J mouse assessed as increase in mouse life span at 200 mg/kg, po administered daily for 9 consecutive days. The data set is classed as functional. An outline of the steps:
(§2)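 Female DBA/2J mice, 5 weeks old, each given 1 × 10^6 P388 cells iv. Oral dosing by gavage (0.1 mL) started one day after inoculation. Compound was dissolved in DMSO and diluted in 0.5% carboxymethyl cellulose (final DMSO <0.5%). Groups of 7–8 mice; vehicle-only controls. Survival checked twice daily. Result is percentage increase in median survival time relative to the control group.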

Data set [6] concerns MKN-45. Description: Ex vivo antiproliferative activity against human MKN45 cells xenografted in nude mouse assessed as BrdU incorporation into DNA at 10 ug/mL after 96 hrs by immunostaining. The data set is classed as functional, cell-based. The method, boiled down:
as §1

Data set [7] is filed under the species Bos taurus. Nature of the data set: Displacement of [3H]colchicine from bovine brain tubulin at 25 uM after 1 hr by scintillation counting.
Data set [8] is described as follows: Inhibition of bovine brain tubulin polymerization by turbidity assay. Also on record: species or system Bos taurus.
For data set [9], the species on record is Bos taurus. Nature of the data set: Displacement of [3H]colchicine from bovine brain tubulin after 1 hr by scintillation counting.
Data set [10] relates to NUGC-3. Description: Induction of apoptosis in human NUGC3 cells assessed as DNA fragmentation at 100 nM by ethidium bromide staining-based agarose gel electrophoresis. It counts as functional, cell-based.
The test system of data set [11] is P388. Description: Anticancer activity against mouse P388 cells xenografted in po dosed DBA/2J mouse assessed as increase in mouse life span administered daily for 9 consecutive days. It counts as functional, organism-based. The method, boiled down: (§3)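 Female DBA/2J mice, 5 weeks old, inoculated iv with 1 × 10^6 P388 cells each; dosing began one day later, 7–8 mice per group. Compound in DMSO diluted into 0.5% carboxymethyl cellulose (final DMSO <0.5%). Regimens: iv 2.5 or 7.5 (mg/kg)/day for 4 days; po gavage (0.1 mL) 25–200 (mg/kg)/day for 9 days. Vehicle-only controls. Survival checked twice daily; increase in life span computed from median survival time normalized to controls.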

For data set [12], the system named is MKN-45. Nature of the data set: Ex vivo antiproliferative activity against human MKN45 cells xenografted in nude mouse assessed as BrdU incorporation into DNA after 96 hrs by immunostaining. The data set is classed as functional, cell-based. The method, boiled down: as §1
In data set [13] the test system is P388. Description: Anticancer activity against mouse P388 cells xenografted in DBA/2J mouse assessed as increase in mouse life span at 2.5 mg/kg, iv administered daily for 4 consecutive days. The data set is classed as functional. An outline of the steps:
(§4)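 Female DBA/2J mice, 5 weeks old, each inoculated iv with 1 × 10^6 P388 cells (grown in RPMI 1640 with nonessential amino acids, 50 μM 2-mercaptoethanol, 10% FBS). Compound was given iv starting one day after inoculation. Groups of 7–8 mice plus vehicle controls, monitored twice daily. Percentage increase in life span calculated from median survival time, normalised to controls.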

Data set [14] has as its system NUGC-3. Description: Induction of apoptosis in human NUGC3 cells assessed as DNA fragmentation at 1 uM after 16 hrs by Hoechst 33258 staining-based confocal laser-scanning microscopy. The data set is classed as functional, cell-based. The method, boiled down: (§5)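 NUGC-3 cells exposed to 1 μM for 16 h, then fixed in 4% formaldehyde 10 min and blocked with BSA. Stained with monoclonal anti-β-tubulin (1:200, 4 °C overnight) followed by FITC anti-mouse IgG (1:300, 1 h), and for DNA with Hoechst 33258 (1 μg/mL in 0.1% Triton X-100, 5 min). Imaged by confocal laser-scanning microscopy. DMSO vehicle control included.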

For data set [15], the system named is SW480. Nature of the data set: Ex vivo antiproliferative activity against human SW480 cells xenografted in nude mouse assessed as BrdU incorporation into DNA after 96 hrs by immunostaining. It counts as functional, cell-based. The method, boiled down:
as §1

Data set [16] deals with Mus musculus. Description: Toxicity in DBA/2J mouse xenografted with mouse P388 cells assessed as body weight loss at 25 to 200 mg/kg, po administered daily for 9 consecutive days. The data set is classed as organism-based. Details: dose 25-200 mg/kg, route oral. The note with it: in vivo.
Data set [17] relates to P388. Nature of the data set: Anticancer activity against mouse P388 cells xenografted in DBA/2J mouse assessed as increase in mouse life span at 100 mg/kg, po administered daily for 9 consecutive days. It counts as functional. An outline of the steps: as §2
Data set [18] relates to NUGC-3. Description: Induction of microtubule arrangement aberration in human NUGC3 cells assessed as appearance of tubulin at 1 uM after 16 hrs FITC analysis. It counts as functional, cell-based. An outline of the steps: as §5
The subject of data set [19] is Mus musculus. Nature of the data set: Toxicity in DBA/2J mouse xenografted with mouse P388 cells assessed as body weight loss at 2.5 to 7.5 mg/kg, iv administered daily for 4 consecutive days. It counts as organism-based. Also on record: dose 2.5-7.5 mg/kg, route intravenous. The note with it: in vivo.
Data set [20] has as its system P388. Description: Anticancer activity against mouse P388 cells xenografted in DBA/2J mouse assessed as increase in mouse life span at 7.5 mg/kg, iv administered daily for 4 consecutive days. The data set is classed as functional. An outline of the steps: as §4
Data set [21] deals with P388. Description: Anticancer activity against mouse P388 cells xenografted in iv dosed DBA/2J mouse assessed as increase in mouse life span administered daily for 4 consecutive. It counts as functional, organism-based. An outline of the steps: as §3
In data set [22] the test system is P388. Description: Anticancer activity against mouse P388 cells xenografted in DBA/2J mouse assessed as increase in mouse life span at 25 mg/kg, po administered daily for 9 consecutive days. The data set is classed as functional. An outline of the steps:
as §2

Calls of active or inactive are those of the source. No cut-off for these calls is given here.

The compound `Nc1nc(-c2ccccc2)cn1/N=C/c1ccc(Br)cc1` displayed an IC50 in data set [1] of 580 nM.
Regarding `Nc1nc(-c2ccccc2)cn1/N=C/c1ccc(F)cc1`, the outcome in [2], in [3] and in data set [6] was Active. Moreover, the results for the IC50 in data set [1] and in data set [4] were 50 nM and 34000 nM, respectively. The Activity in data set [5] was determined as 110%.
For the compound `Nc1nc(-c2ccc(Cl)s2)cn1/N=C/c1ccc(Cl)cc1`, the IC50 in [1] worked out at 3280 nM.
Still for that read-out and setting: to `Nc1nc(-c2ccccc2)cn1/N=C/c1ccccc1` belongs 840 nM.
In the case of `Nc1nc(-c2cccnc2)cn1/N=C/c1ccc(Cl)cc1`, the result in [7] and in [10] was Active. Also, the results for the half-inhibitory concentration (IC50) in [8] and in data set [1] were 270 nM and 230 nM, respectively. For the same compound, the Activity entry in data set [9] is “Dose-dependent effect”.
In turn, `Nc1nc(-c2ccsc2)cn1/N=C/c1ccc(Cl)cc1` returned an IC50 in data set [1] of 50 nM.
Same read-out and setting: to `COc1ccccc1-c1cn(/N=C/c2ccc(Cl)cc2)c(N)n1` belongs 5200 nM; to `COc1cc2c(c(OC)c1OC)-c1ccc(OC)c(=O)cc1[C@@H](NC(C)=O)CC2` [COLCHICINE], 10 nM.
Turning to `Nc1nc(-c2ccccc2)cn1/N=C/c1ccc(Cl)cc1`, the Activity result was “Dose-dependent effect” in [11]; “Dose-dependent effect” in data set [12]; 17% in [13]; “Dose-dependent effect” in data set [15]; “Non-toxic” in [16]; 71% in [17]. Also, the Activity result in data set [19] was “Non-toxic”; in data set [20] it was 100%; in data set [5], 114%; in data set [21] it was “Dose-dependent effect”; in data set [9], “Dose-dependent effect”; in data set [22], 14%. The result in data set [7], in data set [14], in data set [18] and in data set [10] was Active. For the same compound, the IC50 stood at 2650 nM in [8], 60 nM in data set [1] and 13000 nM in data set [4].
In the case of `Nc1nc(-c2nccs2)cn1/N=C/c1ccc(Cl)cc1`, in data set [1], the midpoint of inhibition, the IC50, lay at 510 nM.
On the same count and under the same terms, to `Cc1ccsc1/C=N/n1cc(-c2ccccc2)nc1N` belongs 910 nM.
`Nc1nc(-c2ccccc2)cn1/N=C/c1ccc(C(F)(F)F)cc1` showed an IC50 in [1] of 5770 nM.
Still for that read-out and setting: as for `Nc1nc(-c2ccccc2)cn1/N=C/c1ccccc1Cl`, the figure is 3970 nM.
With `Nc1nc(-c2cccs2)cn1/N=C/c1ccc(Cl)cc1`, in [1], it took 80 nM to reach half-maximal inhibition (IC50).
Turning to `Nc1nc(-c2ccccc2)cn1/N=C/c1cccc(Cl)c1Cl`, the half-maximal inhibitory concentration (IC50) in data set [1] was found to be 5120 nM.
On the same count and under the same terms, to `Nc1nc(-c2ccccc2)c(-c2ccccc2)n1/N=C/c1ccc(Cl)cc1` belongs above 10000 nM; to `Nc1nc(-c2ccccn2)cn1/N=C/c1ccc(Cl)cc1`, 310 nM; to `Nc1nc(-c2cccnc2)cn1/N=C/c1ccc(F)cc1`, 60 nM.
The same measure, in the same setting: to `Nc1nc(-c2ccc(-c3ccccc3)cc2)cn1/N=C/c1ccc(Cl)cc1` belongs above 10000 nM.
The same measure, in the same setting: to `Nc1nc(-c2ccccc2)cn1/N=C/c1ccnc2ccccc12` belongs above 10000 nM; to `Nc1nc(-c2ccccc2)cn1/N=C/c1ccc(Cl)c(Cl)c1`, 740 nM.

In general, IC50 refers to the concentration that gives 50% inhibition.

The values are drawn from ChEMBL document CHEMBL1157612, “Synthesis and biological activities of 2-amino-1-arylidenamino imidazoles as orally active anticancer agents” (J Med Chem, 2010).
